Laboratory results taken from ChEMBL document CHEMBL1126169, “8-Polycycloalkyl-1,3-dipropylxanthines as potent and selective antagonists for A1-adenosine receptors” (J Med Chem, 1992).

Key:
[1] = target: T1, Adenosine receptor A1 (Cavia porcellus, UniProt P47745); assay: Binding affinity against adenosine A1 receptor using N6-[3H]cyclohexyladenosine as radioligand in guinea pig forebrain membranes; type: cell membranes, Brain membranes
T1 sequence (P47745 whole entry): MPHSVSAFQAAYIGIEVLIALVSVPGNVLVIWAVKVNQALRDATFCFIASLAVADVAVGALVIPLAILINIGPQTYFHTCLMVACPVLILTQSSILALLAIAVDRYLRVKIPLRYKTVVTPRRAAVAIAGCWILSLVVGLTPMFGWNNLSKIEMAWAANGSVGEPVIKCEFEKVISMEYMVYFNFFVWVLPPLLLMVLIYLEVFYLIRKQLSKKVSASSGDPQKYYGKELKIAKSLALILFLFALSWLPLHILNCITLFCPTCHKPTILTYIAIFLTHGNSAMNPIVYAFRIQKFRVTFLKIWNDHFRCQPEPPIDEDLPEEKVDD

[2] = target: T2, Adenosine A2 receptor (Rattus norvegicus, UniProt P29276+P30543); assay: Binding affinity against adenosine A2 receptor using N-[3H]-ethyladenosin-5''-uronamide as radioligand in rat striatal membranes.; type: cell membranes
[3] = target: T1, Adenosine receptor A1; assay: Binding affinity against Adenosine A1 receptor using N6-[3H]cyclohexyladenosine in guinea pig forebrain membranes; type: cell membranes, Brain membranes
Outline: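 Guinea pig forebrain membranes in 50 mM Tris-HCl pH 7.7, pretreated with adenosine deaminase (2.0 units/mL, 30 min, 37 °C), 10 mg tissue per tube. Incubated with 1.1 nM [3H]cyclohexyladenosine, final DMSO <0.9%, for 90 min at 25 °C, then GF/C filtration and scintillation counting. Nonspecific binding defined with 10 µM R-PIA.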

[4] = target: T2, Adenosine A2 receptor; assay: Binding affinity against Adenosine A2 receptor using N-[3H]-ethyladenosin-5''-uronamide in rat striatal membranes; type: cell membranes, Striatum, Membrane
[5] = target: T1, Adenosine receptor A1; assay: Inhibition of N6-[3H]cyclohexyladenosine binding to guinea pig forebrain membrane Adenosine A1 receptor
[6] = target: Adenosine receptor A1 (Rattus norvegicus) (UniProt P25099); assay: Binding affinity against adenosine A1 receptor using N6-[3H]cyclohexyladenosine as radioligand in rat brain membranes
[7] = target: T3, Adenosine receptor A1 (Rattus norvegicus, UniProt P25099); assay: Binding affinity against Adenosine A1 receptor using N6-[3H]cyclohexyladenosine in rat brain membranes; type: cell membranes
T3 sequence (P25099 whole entry): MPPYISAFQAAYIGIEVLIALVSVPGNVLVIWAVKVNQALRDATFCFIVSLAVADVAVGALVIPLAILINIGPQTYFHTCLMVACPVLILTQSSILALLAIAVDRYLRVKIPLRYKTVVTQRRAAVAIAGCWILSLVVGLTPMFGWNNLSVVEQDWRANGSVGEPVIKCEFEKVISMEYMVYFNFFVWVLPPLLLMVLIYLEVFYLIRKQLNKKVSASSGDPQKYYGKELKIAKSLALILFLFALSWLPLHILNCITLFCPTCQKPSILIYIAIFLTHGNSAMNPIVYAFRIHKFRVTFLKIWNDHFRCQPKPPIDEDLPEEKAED
Outline: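 Rat forebrain membranes were prepared like the guinea pig tissue. Tissue was homogenized in ice-cold 50 mM Tris-HCl pH 7.7, centrifuged at 50000g and washed. It was treated with ADA (2.0 units/mL) for 30 min at 37 °C, then used at 10 mg tissue/mL. Duplicate curves used five or more concentrations; IC50 from logit-log plots was converted to Ki by Cheng-Prusoff.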

[8] = target: T1, Adenosine receptor A1; assay: Binding affinity against Adenosine A1 receptor using N6-[3H]cyclohexyladenosine in guinea pig membranes; type: cell membranes
[9] = Inhibitory activity against adenylate cyclase using (R)-N6-(2-[3H]-phenyl-1-methylethyladenosine as radioligand in rat adipocytes; type: cell-based
[10] = Binding affinity against adenylate cyclase using N-[3H]-ethyl adenosine-5-uronamide as radioligand in human platelet membranes; type: cell membranes

| Ki [1] | Ki [2] | SMILES | also measured |
| --- | --- | --- | --- |
| 210 nM | 1900 nM | CCCn1c(=O)c2nc(-c3cccs3)[nH]c2n(CCC)c1=O | – |
| – | – | CCCn1c(=O)c2nc(-c3cc(S(=O)(=O)[O-])co3)[nH]c2n(CCC)c1=O.[K+] | Ki [3]: > 10000 nM; Ki [4]: > 10000 nM |
| 3.5 nM | 330 nM | CCCn1c(=O)c2nc(C3CCC4CCCC43)[nH]c2n(CCC)c1=O (configuration not stated) | Ki [5]: 5.6 nM; Ki [4]: 560 nM |
| 13 nM | – | CCCn1c(=O)c2[nH]c(C34C[C@H]5C[C@@H](C3)C[C@@H](C4)C5)nc2n(CCC)c1=O | – |
| 80 nM | – | CCCn1c(=O)c2[nH]c(C[C@H]3CC4CCC3C4)nc2n(CCC)c1=O (some centres not stated) | – |
| 120 nM | 1200 nM | CCCn1c(=O)c2nc(CC3CC3)[nH]c2n(CCC)c1=O | – |
| – | – | CCCn1c(=O)c2nc(C3c4ccccc4-c4ccccc43)[nH]c2n(CCC)c1=O | Ki [3]: 2900 nM; Ki [4]: > 100000 nM |
| – | – | CCC(CC)Nc1ncnc2c1ncn2C1O[C@H](CO)[C@@H](O)[C@H]1O (some centres not stated) | Ki [6]: 0.75 nM |
| > 100000 nM | > 100000 nM | CCCn1c(=O)c2nc(-c3cc4ccccc4n3C)[nH]c2n(CCC)c1=O | – |
| 240 nM | 21000 nM | CCCn1c(=O)c2nc(C(C)(O)CC)[nH]c2n(CCC)c1=O (configuration not stated) | – |
| 3.4 nM | 210 nM | CCCn1c(=O)c2nc([C@H]3CC4C=CC3C4)[nH]c2n(CCC)c1=O (some centres not stated) | – |
| > 10000 nM | > 100000 nM | CCCn1c(=O)c2nc(-c3nn[nH]n3)[nH]c2n(CCC)c1=O | – |
| – | – | CC[C@H](C)Nc1ncnc2c1ncn2C1O[C@H](CO)[C@@H](O)[C@H]1O (single isomer, unassigned) | Ki [5]: 0.8 nM |
| 170 nM | 12000 nM | CCCn1c(=O)c2nc(C(O)(CC)CC)[nH]c2n(CCC)c1=O | – |
| 31 nM | 2300 nM | CCCn1c(=O)c2nc(C(C)(C)C)[nH]c2n(CCC)c1=O | – |
| 410 nM | 2300 nM | CCCn1c(=O)c2nc(-c3csc(C)n3)[nH]c2n(CCC)c1=O | – |
| 1.9 nM | – | CC(C)Nc1ncnc2c1ncn2[C@@H]1O[C@H](CO)[C@@H](O)[C@H]1O | – |
| > 10000 nM | 1200 nM | CCCn1c(=O)c2nc(-c3cc4ccccc4o3)[nH]c2n(CCC)c1=O | – |
| – | – | OC[C@H]1O[C@@H](n2cnc3c(NC4CC5CCC4C5)ncnc32)[C@H](O)[C@@H]1O (some centres not stated) | Ki [5]: 0.7 nM; Ki [7]: 0.91 nM |
| – | – | CC[C@@H](C)Nc1ncnc2c1ncn2[C@@H]1O[C@H](CO)[C@@H](O)[C@H]1O | Ki [5]: 1.3 nM |
| – | – | CC(C)Cn1c(=O)n(C)c(=O)c2[nH]c(C34CC5CC(CC3C5)C4)nc21 | Ki [5]: 15 nM |
| – | – | CCCn1c(=O)[nH]c(=O)c2[nH]c(C34CC5CC(CC3C5)C4)nc21 | Ki [5]: 370 nM; Ki [4]: > 100000 nM |
| > 100000 nM | > 100000 nM | CCCn1c(=O)c2nc(-c3cc4ccccc4s3)[nH]c2n(CCC)c1=O | – |
| 10 nM | – | CCCCn1c(=O)c2nc(C34CC5CC(CC3C5)C4)[nH]c2n(CCCC)c1=O | – |
| 560 nM | 530 nM | CCCn1c(=O)c2nc(-c3ccco3)[nH]c2n(CCC)c1=O | – |

| Ki [1] | Ki [2] | SMILES | also measured |
| --- | --- | --- | --- |
| 4.3 nM | 480 nM | CCCn1c(=O)c2nc([C@@H]3CC4C=CC3C4)[nH]c2n(CCC)c1=O (some centres not stated) | – |
| – | – | OC[C@H]1OC(n2cnc3c(NC(C4CC4)C4CC4)ncnc32)[C@H](O)[C@@H]1O (some centres not stated) | Ki [5]: 0.75 nM |
| 220 nM | 1700 nM | CCCn1c(=O)c2nc(C3Cc4ccccc4C3)[nH]c2n(CCC)c1=O | – |
| 25 nM | 2200 nM | CCCn1c(=O)c2nc(C(C)(C)CCC)[nH]c2n(CCC)c1=O | – |
| 73 nM | – | OC[C@H]1OC(n2cnc3c(NC45C[C@H]6C[C@@H](C4)C[C@@H](C5)C6)ncnc32)[C@H](O)[C@@H]1O (some centres not stated) | – |
| 3.8 nM | 440 nM | CCCn1c(=O)c2nc([C@@H]3CC4CCC3C4)[nH]c2n(CCC)c1=O (some centres not stated) | – |
| 23 nM | 1000 nM | CCCn1c(=O)c2nc(C(C)(C)CC)[nH]c2n(CCC)c1=O | – |
| – | – | CCCn1c(=O)c2nc(C3CC4CCC3C4)[nH]c2n(CCC)c1=O (configuration not stated) | Ki [5]: 4.4 nM |
| 20 nM | – | CC(C)(C)Nc1ncnc2c1ncn2C1O[C@H](CO)[C@@H](O)[C@H]1O (some centres not stated) | – |
| – | – | CCCn1c(=O)c2nc(-c3cnns3)[nH]c2n(CCC)c1=O | Ki [3]: 4400 nM; Ki [4]: > 10000 nM |
| 11 nM | 1200 nM | CCCn1c(=O)c2nc(C3(C)CCCCC3)[nH]c2n(CCC)c1=O | – |
| – | > 100000 nM | CCCn1c(=O)c2nc(C3C(C)(C)CCC3(C)C)[nH]c2n(CCC)c1=O | – |
| – | – | CCCn1c(=O)c2nc[nH]c2n(CCC)c1=O | Ki [5]: 1400 nM; Ki [8]: 1000 nM; Kb [9]: 940 nM |
| – | – | OC[C@H]1OC(n2cnc3c(NCC4CC4)ncnc32)[C@H](O)[C@@H]1O (some centres not stated) | Ki [6]: 0.75 nM |
| 49 nM | 6000 nM | CCCn1c(=O)c2nc(CC(C)(C)C)[nH]c2n(CCC)c1=O | – |
| 880 nM | > 100000 nM | CCCn1c(=O)c2nc(CC34C[C@H]5C[C@@H](C3)C[C@@H](C4)C5)[nH]c2n(CCC)c1=O | – |
| 140 nM | 6000 nM | CCCn1c(=O)c2nc(-c3cccn3C)[nH]c2n(CCC)c1=O | – |
| 100000 nM | – | Cn1c(=O)c2c(ncn2C)n(C)c1=O [CAFFEINE] | – |
| – | – | Cn1c(=O)c2[nH]cnc2n(C)c1=O | Kb [10]: 5700 nM; Kb [9]: 4800 nM |
| 3.3 nM | – | CCCC(CCC)Nc1ncnc2c1ncn2C1O[C@H](CO)[C@@H](O)[C@H]1O (some centres not stated) | – |
| – | – | CCC(C)(C)Nc1ncnc2c1ncn2C1O[C@H](CO)[C@@H](O)[C@H]1O (some centres not stated) | Ki [5]: 16 nM |
| – | > 10000 nM | CCCn1c(=O)c2nc(-c3cnsn3)[nH]c2n(CCC)c1=O | – |
| – | – | CC1(Nc2ncnc3c2ncn3C2O[C@H](CO)[C@@H](O)[C@H]2O)CCCCC1 (some centres not stated) | Ki [6]: 70 nM |
| 17 nM | – | CC(C)(C)CNc1ncnc2c1ncn2C1O[C@H](CO)[C@@H](O)[C@H]1O (some centres not stated) | – |
| 41 nM | – | Cn1c(=O)c2[nH]c(C34CC5CC(CC3C5)C4)nc2n(C)c1=O | – |
